The text below walks through data of ChEMBL document CHEMBL4665698, “Triple-Negative Breast Cancer Cells Exhibit Differential Sensitivity to Cardenolides from Calotropis gigantea” (J Nat Prod, 2020).

The test system of one assay is Hs-578T. Briefly: Cytotoxicity against human Hs-578T cells assessed as reduction in cell viability after 48 hrs by SRB assay. It counts as functional, cell-based. Summed up:
(§1)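 Cells exposed to compounds for 48 h; growth inhibition and cytotoxicity read by sulforhodamine B staining. Concentration-response curves fit by four-parameter non-linear regression; IC50 is the concentration giving 50% reduction in cell density versus DMSO vehicle. Cells grown at 37 °C, 5% CO2 (Hs578T in DMEM with 10% FBS and 50 µg/mL gentamicin).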

Assay [1] in a line: Selectivity index, ratio of IC50 for human MDA-MB-231 cells to IC50 for human BT-549 cells. It counts as functional.
Assay [2] concerns MDA-MB-231. The experiment in a line: Cytotoxicity against human MDA-MB-231 cells assessed as reduction in cell viability after 48 hrs by SRB assay. Type of assay: functional, cell-based. Conditions: MDA-MB-231, 48 h. A digest of the protocol: as §1
The test system of assay [3] is BT-549. Briefly: Cytotoxicity against human BT-549 cells assessed as reduction in cell viability after 48 hrs by SRB assay. Type of assay: functional, cell-based. Conditions: BT-549, 48 h. Summed up: as §1
Assay [4] in a line: Inhibition of porcine cerebral cortex Na+/K+-ATPase after 15 mins by ADP-Glo reagent based assay. Details: species or system Sus scrofa. Background: ADP-Glo first removes unused ATP, then detects ADP through luciferase.
The next assay concerns HCC70. Briefly: Cytotoxicity against human HCC70 cells assessed as reduction in cell viability after 48 hrs by SRB assay. It counts as functional, cell-based. The conditions noted are these: HCC70, 48 h. Summed up:
as §1
In general terms: Sulforhodamine B stains cellular protein and so reports cell mass.

The subject of another assay is SUM185PE. Briefly: Cytotoxicity against human SUM185PE cells assessed as reduction in cell viability after 48 hrs by SRB assay. Type of assay: functional, cell-based. A digest of the protocol: (§2)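 Cells grown at 37 °C in humidified 5% CO2 and exposed to compounds for 48 h. Antiproliferative and cytotoxic effects read by sulforhodamine B staining of cell density. Concentration-response curves fit by four-parameter non-linear regression. IC50 taken as the concentration giving 50% reduction in cell density relative to DMSO vehicle.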

A further assay concerns CAL-51. Briefly: Cytotoxicity against human CAL-51 cells assessed as reduction in cell viability after 48 hrs by SRB assay. It counts as functional, cell-based. The conditions noted are these: CAL-51, 48 h. A digest of the protocol:
as §1

The next assay concerns MDA-MB-468. The experiment in a line: Cytotoxicity against human MDA-MB-468 cells assessed as reduction in cell viability after 48 hrs by SRB assay. Conditions: MDA-MB-468, 48 h. Type of assay: functional, cell-based. Summed up: as §1
A further assay deals with HCC1937. The experiment in a line: Cytotoxicity against human HCC1937 cells assessed as reduction in cell viability after 48 hrs by SRB assay. It counts as functional, cell-based. Conditions: HCC1937, 48 h. A digest of the protocol:
as §1

A further assay has as its system HCC1806. Briefly: Cytotoxicity against human HCC1806 cells assessed as reduction in cell viability after 48 hrs by SRB assay. Type of assay: functional, cell-based. Conditions: HCC1806, 48 h. A digest of the protocol:
as §1

In a further assay the test system is MDA-MB-453. Briefly: Cytotoxicity against human MDA-MB-453 cells assessed as reduction in cell viability after 48 hrs by SRB assay. Type of assay: functional, cell-based. Conditions: MDA-MB-453, 48 h. A digest of the protocol:
as §2

Assay [5] deals with MDA-MB-231. The experiment in a line: Induction of intracellular Ca2+ concentration in human MDA-MB-231 cells at 150 nM after 2 hrs by Cal520-AM dye-based fluorescence assay. Type of assay: functional, cell-based. A digest of the protocol: (§3)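 BT-549 and MDA-MB-231 cells in 96-well optical plates at 60–80% confluency, loaded with 2.5 µM Cal-520 AM and 0.2% Pluronic F-127 for 30 min at 37 °C. Same field imaged at 4× at T0 and 2 h after 150 nM compound. Per-cell corrected total fluorescence normalized to T0; two-way ANOVA with Bonferroni test, n = 291–531 cells.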

For assay [6], the system named is BT-549. The experiment in a line: Induction of intracellular Ca2+ concentration in human BT-549 cells at 150 to 500 nM after 3 hrs by Cal520-AM dye-based fluorescence assay. It counts as functional, cell-based. Conditions: dose nM 150-500, time 3.0 hrs. Summed up:
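BT-549 cells on coverslips at 60–80% confluency, loaded with 2.5 µM Cal-520 AM plus 0.2% Pluronic F-127 for 30 min at 37 °C, then washed. Imaged at 20× at T0 and 3 h after 150 or 500 nM compound, multiple fields. Per-cell corrected total fluorescence normalized to T0, versus DMSO; two-way ANOVA with Dunnett's test, n = 102–242 cells.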

The nature of assay [7]: Induction of intracellular Ca2+ concentration in human BT-549 cells at 150 nM after 2 hrs by Cal520-AM dye-based fluorescence assay relative to control. Type of assay: functional. A digest of the protocol: as §3

Activity calls are given as the source filed them. The rule behind the calls is not given here.

Turning to `C[C@]12CC[C@H]3[C@@H](CC[C@H]4C[C@@H](O)CC[C@@]43CO)[C@@]1(O)CC[C@@H]2C1=CC(=O)OC1` [COROGLAUCIGENIN], the values for the 50% inhibitory concentration (IC50) in the assay on Hs-578T, in the assay with MDA-MB-231 [2] and in the assay on BT-549 [3] were 1800 nM, 20000 nM and 2300 nM, respectively. In addition, the “Ratio IC50” value in assay [1] worked out at 9. The compound further returned an EC50 in assay [4] of 1100 nM.

In the case of `C[C@H]1O[C@@H](O[C@H]2CC[C@@]3(CO)[C@@H](CC[C@@H]4[C@@H]3CC[C@]3(C)[C@@H](C5=CC(=O)OC5)CC[C@]43O)C2)[C@H](O)[C@H](O)[C@@H]1O`, the IC50 in the assay with Hs-578T was determined as 380 nM; with MDA-MB-231 [2] it was 1250 nM; with BT-549 [3], 121 nM. Besides, the “Ratio IC50” value in [1] was 10. Also, in assay [4], the EC50 amounted to 500 nM.

As for `C[C@]12CC[C@H](O)C[C@@H]1CC[C@@H]1[C@@H]2CC[C@]2(C)[C@@H](C3=CC(=O)OC3)CC[C@]12O`, the figures for the concentration for half-maximal inhibition (IC50) in the assay with Hs-578T, in the assay on MDA-MB-231 [2] and in the assay with BT-549 [3] were 3600 nM, above 30000 nM and 3900 nM, respectively. In assay [1], the “Ratio IC50” value is given as above 8. The response in assay [4] was half-maximal at 2100 nM (EC50).

Take `C[C@H]1O[C@@H](O[C@H]2[C@@H](O)C[C@H](O[C@H]3[C@@H](O)C[C@H](O[C@H]4CC[C@@]5(C)[C@H](CC[C@@H]6[C@@H]5C[C@@H](O)[C@]5(C)[C@@H](C7=CC(=O)OC7)CC[C@]65O)C4)O[C@@H]3C)O[C@@H]2C)C[C@H](O)[C@@H]1O` [DIGOXIN]: the IC50 in the assay on Hs-578T was 69 nM; in the assay with HCC70 it was 640 nM; in the assay on SUM185PE it was 280 nM; in the assay on CAL-51 it was 130 nM; with MDA-MB-468, 230 nM; with HCC1937, 550 nM. The IC50 with MDA-MB-231 [2] was found to be 480 nM; with BT-549 [3], 51 nM; in the assay on HCC1806, 280 nM; with MDA-MB-453, 230 nM.

For `C[C@H]1O[C@H]2O[C@@H]3C[C@@H]4CC[C@@H]5[C@H](CC[C@]6(C)[C@@H](C7=CC(=O)OC7)CC[C@]56O)[C@@]4(C=O)C[C@H]3O[C@@]2(O)[C@H](O)[C@@H]1O`, the IC50 is 120 nM with Hs-578T, 630 nM in the assay with MDA-MB-231 [2] and 49 nM with BT-549 [3]. Besides, the “Ratio IC50” value in [1] was determined as 13. In [4], this compound had an EC50 of 300 nM.

In the case of `C[C@H]1O[C@@H](O[C@H]2CC[C@@]3(CO)[C@@H](CC[C@@H]4[C@@H]3CC[C@]3(C)[C@@H](C5=CC(=O)OC5)CC[C@]43O)C2)[C@H](O)[C@H](O)[C@@H]1O[C@@H]1O[C@H](CO)[C@@H](O)[C@H](O)[C@H]1O`, the 50% inhibitory concentration (IC50) worked out at 300 nM in the assay with Hs-578T, 980 nM in the assay with MDA-MB-231 [2] and 70 nM with BT-549 [3]. The “Ratio IC50” value in assay [1] stood at 14. Moreover, the half-maximal effective concentration (EC50) in [4] was 600 nM.

For `C[C@]12CC[C@H](O[C@@H]3O[C@H](CO)[C@@H](O)[C@H](O)[C@H]3O)C[C@@H]1CC[C@@H]1[C@@H]2CC[C@]2(C)[C@@H](C3=CC(=O)OC3)CC[C@]12O` [DESGLUCOUZARIN], the IC50 stood at 1570 nM in the assay on Hs-578T, 10000 nM in the assay with MDA-MB-231 [2] and 1800 nM in the assay with BT-549 [3]. The “Ratio IC50” value in assay [1] was found to be 6. For the same compound, in [4], the 50% effective concentration (EC50) is 1100 nM.

Consider `C[C@H]1O[C@@H](O[C@@H]2C[C@@H]3CC[C@@H]4[C@H](CC[C@]5(C)[C@@H](C6=CC(=O)OC6)CC[C@]45O)[C@@]3(C=O)C[C@H]2O)[C@H](O)[C@H](O)[C@@H]1O`, for which the IC50 in the assay with Hs-578T is 3900 nM; in the assay on MDA-MB-231 [2], 10000 nM; in the assay on BT-549 [3], 1400 nM. Also, in [1], the “Ratio IC50” value came to 7. The concentration for a half-maximal effect (EC50) in assay [4] is 2500 nM.

`C[C@@H]1C[C@@]2(N=CCS2)[C@]2(O)O[C@@H]3C[C@@]4(C=O)[C@@H](CC[C@@H]5[C@@H]4CC[C@]4(C)[C@@H](C6=CC(=O)OC6)CC[C@]54O)C[C@H]3O[C@@H]2O1` [USCHARIN]: the IC50 amounted to 34 nM in the assay with Hs-578T, 102 nM in the assay on MDA-MB-231 [2] and 14.6 nM in the assay on BT-549 [3]. Further, the “Ratio IC50” value in assay [1] came to 7. In addition, a half-maximal response in [4] (EC50) required 910 nM.

As to `C[C@@H]1C[C@H](O)[C@]2(O)O[C@@H]3C[C@@]4(C=O)[C@@H](CC[C@@H]5[C@@H]4CC[C@]4(C)[C@@H](C6=CC(=O)OC6)CC[C@]54O)C[C@H]3O[C@@H]2O1` [CALOTROPIN], the half-inhibitory concentration (IC50) in the assay on Hs-578T was 60 nM; in the assay with MDA-MB-231 [2], 440 nM; in the assay on BT-549 [3] it was 30 nM. In assay [1], the “Ratio IC50” value was determined as 15. Besides, the result in the assay with MDA-MB-231 [5] and with BT-549 [6] was Active. For the same compound, the “fold change (FC)” value in [7] amounted to 2. In addition, in assay [4], the half-maximal effective concentration (EC50) amounted to 360 nM.

What is called IC50 is the concentration at which inhibition is half-maximal. Usually EC50 stands for the midpoint of the concentration-response curve. Read a high EC50 as a need for much substance.
